In the library only some 3.1% were active in any assay of this set; here they are far more common.
F508del corr: F508del CFTR correction, initial screen, CFBE line, single point | CFBE cells, YFP halide quenching; stimulated with forskolin plus potentiator P3; % fluorescence drop versus neutral controls | hit rate 0.36% among 350,000 | activity (quench increase), % at 7.58 µM;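 active = mean added fluorescence quench of at least 8% versus neutral control, with both replicates also reaching 8%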;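 also: cells transiently co-express mutant CFTR-F508del with the halide-sensitive YFP; corrector assay measuring rescue of mutant channel to the surface after 24 h compound exposure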
INS-1E GSIS act: GLuc luminescence reporter in INS-1E cells, primary screen for activators of glucose-dependent secretion of insulin | INS-1E GLuc reporter insulin secretion, 2-3 h | activation, % at 16.6 µM | hit rate 0.61% among 370,000 | AID 743287, 2014;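 active = lowest replicate activation of at least 40%, so every replicate reaches that level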;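 also: 0% = median of neutral control wells and 100% = median of IBMX positive control wells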
HIV Env fusion: inhibitors of HIV-1 Env-driven cell-cell fusion, primary screen, HeLa-JRFL effector, CEM21 target cells, luciferase; inhibition, % at 12.3 µM; hit rate 1.1% among 360,000;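 active = mean replicate inhibition score of at least 50 and every replicate individually at or above 50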;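 also: 0% = plate neutral controls and 100% = maraviroc near 300 nM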
Cneo AK release: Cryptococcus neoformans cell lysis inducers, primary screen, AK release luminescence, single concentration | C. neoformans lysis, adenylate kinase release luminescence, 4 h; normalised: neutral wells 0, clomiphene wells 100 | lysis activity, % at 15 µM | hit rate 0.2% among 360,000;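 active = mean lysis activity across replicates of at least 80%, whatever share of replicates individually reach that level; inactive = mean lysis activity below 80%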
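Material: C. neoformans cells; Schedule: 4 h static compound exposure, 37 °C, read 1 h post-reagent; Measured by: adenylate kinase release luminescence; Read-out: signal increase indicating cell lysis; Controls: Clomiphene as positive lysis control.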
Ecoli rRNA inh: reduced GFP signal of wild-type E. coli, primary screen, bacterial rRNA inhibitor project, GFP/RFP fluorescence, OD600, single point | E. coli WT GFP vs humanized-ribosome RFP mutants, 24 h; stronger effect = lower value; DMSO median 0, no signal -100 | GFP signal change (wild-type ribosome), % (test concentration not listed) | hit rate 1.6% among 350,000;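 active = significant combined selectivity score with lowered wild-type GFP, culture density cut under 30%, mutant RFP and density less affected; inactive = any of these conditions unmet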
miR-122 sensor: miR-122 Renilla sensor signal increase in Huh7, primary screen, miR-122 inhibitor project, cell-based, single point, plate reader. activation (reporter increase), % at 12.5 µM. Huh7 miR-122 Renilla luciferase sensor, 48 h; neutral wells = 0, positive control = 100. hit rate 0.3% among 340,000;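 active = mean replicate activation score at least 90 and every replicate individually at or above 90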;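 also: higher luciferase means less miR-122 activity so hits act as miR-122 inhibitors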
Active calls of the source: *; . = no result given; [ ] = another dose, or the depositor's remark.

SMILES | F508del corr | INS-1E GSIS act | HIV Env fusion | Cneo AK release | Ecoli rRNA inh | miR-122 sensor
Cn1cnc(CCNC(=O)[C@@H]2[C@@H](CO)[C@@H]3Cn4c(cccc4=O)[C@@H]3N2C(=O)Nc2ccccc2)c1 | . | 15.9 | 3.9[16.7 µM] | -2.0 | -0.1 | .
Cc1ccc(S(=O)(=O)N2C[C@@H]3[C@H]4CC[C@H](C4)[C@@H]3[C@@H](C)[C@@H]2c2cccn2Cc2ccccc2)cc1 | 4.5 | -0.9 | -7.4 | -5.7 | 23.6 | .
COc1ccc2c3c(n(C)c2c1)[C@@H](CO)N(Cc1ccccc1F)CC31CCN(C(C)=O)CC1 | . | -0.4 | . | . | 4.5 | .
C[C@@H]1CCCCO[C@H](CN(C)Cc2ccccc2)[C@@H](C)CN([C@@H](C)CO)C(=O)c2cc(NC(=O)Nc3ccc(C(F)(F)F)cc3)ccc2O1 | 0.7 | 25.6 | 87.7*[16.7 µM] | -1.1 | 6.5 | -20.3[16.7 µM]
O=C(O)c1cccc(Nc2ccnc(Nc3cccc(C(=O)O)c3)n2)c1 | -0.5 | 0.7 | 59.1* | 5.3 | 0.6 | 1.0
Cc1cc(Cl)c(S(=O)(=O)Nc2ccc3c(c2)OCCO3)cc1OCC(=O)NC1CCCCC1 | . | . | -23.0 | 2.3 | . | 156.6*
C[C@H]1CN([C@@H](C)CO)C(=O)c2cc(NC(=O)Nc3ccc(C(F)(F)F)cc3)ccc2O[C@@H]1CN(C)C(=O)Nc1cccc2ccccc12 | -6.5 | -1.8 | 9.6[16.7 µM] | -0.1 | 0.4 | -8.4[16.7 µM]
CCOc1ccc(NC(=S)NNC(=O)c2ccc(Br)cc2)cc1 | -1.6 | -30.8 | 6.3 | . | -14.9* | .
O=C(c1cccc(F)c1)N1C[C@H]2[C@@H](c3ccccc31)[C@@H](CO)N2C(=O)c1ccc(F)cc1 | 0.3 | 9.7 | . | -4.1 | 3.0 | 191.7*[16.7 µM]
CO[C@@H]1CN(C)C(=O)c2ccc(NS(=O)(=O)c3cn(C)cn3)cc2OC[C@@H](C)N(CC2CC2)C[C@@H]1C | -4.5 | -5.0 | . | -13.1 | 3.6 | .
C[C@H]1CN([C@@H](C)CO)C(=O)Cc2cc(NS(=O)(=O)c3cccs3)ccc2O[C@@H]1CN(C)S(=O)(=O)c1ccc(Cl)cc1 | 2.1 | -6.3 | -15.6[16.7 µM] | -1.0 | -3.8 | -0.2[16.7 µM]
Cc1cc(C)c2c(C)nn(-c3ccccc3)c2n1 | . | . | -38.1 | -3.4 | . | -5.3
Cc1nn(Cc2ccccc2Cl)c(C)c1C(=O)N1CCN(c2ccccc2)CC1 | . | -3.0 | -127.1 | 2.1 | -26.6* | 0.6
CO[C@H]1CN(C)C(=O)c2cc(NS(=O)(=O)CC(F)(F)F)ccc2OC[C@@H](C)N(Cc2cccnc2)C[C@@H]1C | 0.7 | 2.7 | . | 88.2* | 0.6 | .
Cc1ccc(NS(=O)(=O)c2cccc3nsnc23)cc1C | 2.0 | -25.8 | -62.3 | 0.2 | -14.2 | 114.1*
COc1ccc(-c2cnc3c(c2)C(=O)N([C@@H](C)CO)C[C@@H](C)[C@@H](CN(C)C(=O)Cc2ccccn2)O3)cc1 | 0.5 | -2.9 | -13.4[16.7 µM] | 2.6 | -0.2 | -2.1[16.7 µM]
COc1ccc(/C=C2\N=C(c3ccccc3)N(c3ccc(C(=O)O)cc3)C2=O)cc1OC | 1.2 | 71.0* | -2.0 | -4.7 | 5.3 | -0.4
O=C(C[C@@H]1CC[C@H]2[C@@H](COC[C@@H](O)CN2Cc2nccs2)O1)NCc1ccccc1 | -2.5 | 6.0 | . | -0.7 | -1.7 | 0.7[16.7 µM]
Cc1ccc(OCC(=O)Nc2ccc3c(c2)nc(CCN2CCN(c4ccccn4)CC2)n3C)cc1 | -0.1 | 11.0 | 60.6* | -1.5 | 1.5 | -5.7
COc1cccc(S(=O)(=O)N(C)C[C@@H]2Oc3cc(C4=CCCCC4)ccc3S(=O)(=O)N([C@@H](C)CO)C[C@@H]2C)c1 | -3.9 | 2.3 | 55.0*[16.7 µM] | -3.3 | 0.4 | -7.9[16.7 µM]
COc1ccc(OCC(=O)Nc2ccccc2N2CCN(C)CC2)cc1 | 5.1 | 9.7 | 14.8 | 4.2 | 2.0 | -1.2
CCN(CC)c1ccc(N=Cc2ccc([N+](=O)[O-])o2)cc1 | . | . | 29.0 | . | . | .
Cc1ccc(S(=O)(=O)N2C[C@@H]3[C@H]4CC[C@H](C4)[C@@H]3[C@@H](C)[C@@H]2c2ccn(Cc3ccccc3)c2)cc1 | -1.2 | -3.7 | 62.6* | -0.4 | 11.0 | .
O=C(CSCc1ccccc1)NCc1ccc2c(c1)OCO2 | . | . | -10.0 | -0.9 | . | 1.3
CC(=O)Nc1ccc(NC(=O)c2ccc(C)c(S(=O)(=O)Nc3cccc(C)c3)c2)cc1 | -2.0 | -12.1 | 16.6 | . | -26.8* | 49.1
SMILES | F508del corr | INS-1E GSIS act | HIV Env fusion | Cneo AK release | Ecoli rRNA inh | miR-122 sensor
CCCCCCC1CCC(C(=O)Nn2c(C)nc3ccccc3c2=O)CC1 (stereo not given) | . | 69.4* | 1.0 | -0.2 | . | 1.2
CCCCNC(=O)c1ccc2c(OCC)n(CCCC)nc2c1 | 1.2 | 18.6 | 20.6 | 5.6 | 0.9 | .
COC(=O)C1=C(C)N(Cc2cccc(C(F)(F)F)c2)C(=NCc2ccccc2C(F)(F)F)NC1c1cccc(C(F)(F)F)c1 (stereo not given) | 3.8 | . | 10.6 | . | 12.8 | .
COC(=O)C1=C(C)N(Cc2cccc(C(F)(F)F)c2)C(=NCc2ccc(OC)cc2)NC1c1ccccc1C(F)(F)F (stereo not given) | 2.3 | 40.3* | -3.2 | . | -42.9 | .
CO[C@H]1CC[C@H]2CCOc3c(C#N)cccc3C(=O)N(C)C[C@@H](C)C(=O)N(C)C[C@H]1O2 | 0.6 | -7.4 | -63.8[16.7 µM] | 88.1* | 3.9 | .
Oc1ccc(Cl)cc1-c1cc(C(F)(F)C(F)F)nc(-c2ccccc2)n1 | . | . | 66.5* | . | . | .
CCN1C(=O)[C@H]2[C@@H](c3ccc(C)cc3)N3C(=O)N(c4ccc(C)cc4)C(=O)[C@@]3(Cc3ccccc3)[C@H]2C1=O | 3.1 | -20.9 | -78.5 | 0.9 | 14.6 | -6.3
C[C@H]1CN([C@@H](C)CO)S(=O)(=O)c2ccc(C#Cc3ccccc3F)cc2O[C@@H]1CN(C)C | -1.4 | 19.8 | 20.6[16.7 µM] | 11.5 | 0.2 | 8.7[16.7 µM]
C[C@@H]1CN([C@@H](C)CO)C(=O)c2cccc(NC(=O)C3CCCCC3)c2O[C@H]1CN(C)Cc1ccc(C(F)(F)F)cc1 | -4.3 | -20.8 | . | -5.0 | 1.4 | 51.6[16.7 µM]
Cn1c(/C=C/c2ccccc2)nc2ccccc21 | -4.1 | -3.9 | -5.5 | . | -24.1* | .
O=C(N/N=C/c1cc(Br)c(O)c(Br)c1)C1CC1 | 0.4 | -0.9 | 2.8 | -2.3 | -7.5 | .
COc1ccc(C#Cc2ccc([C@H]3[C@H](CO)N4CCCCN(Cc5ccccc5F)C[C@@H]34)cc2)cc1 | -1.6 | 18.4 | . | 4.8 | -50.7 | 0.1[16.7 µM]
CN(Cc1ccccc1)c1nc(-c2ccc([N+](=O)[O-])cc2)nc2ccccc12 | . | . | . | 1.0 | . | -0.8
CC(C)(C)c1ccc(C#C[C@@H]2C=C[C@H]3OC(=O)CC/C=C/CCC(=O)OC[C@H]3O2)cc1 | 0.4 | 95.3* | -3.8 | . | 14.7 | .
C[C@@H]1CN([C@H](C)CO)C(=O)Cc2cc(NC(=O)Cn3cnnn3)ccc2O[C@H]1CN(C)C(=O)NC1CCCCC1 | 1.0 | 13.1 | -8.6[16.7 µM] | 0.5 | 3.0 | 7.6[16.7 µM]
O=C(C[n+]1cc(-c2ccc(Cl)c(Cl)c2)n2c1CCC2)OCc1ccccc1 | . | -9.4 | 25.7 | 1.1 | -13.9* | -5.5
Cc1ccc(NCCC(=O)c2cccs2)cc1Cl | . | . | -93.0 | 4.3 | . | -10.8
COc1ccc(CN(C)C[C@@H]2Oc3ccc(NC(=O)c4ccncc4)cc3CC(=O)N([C@@H](C)CO)C[C@@H]2C)cc1 | 0.5 | 5.7 | -22.6[16.7 µM] | 0.5 | -1.7 | 3.0[16.7 µM]

Screening data (PubChem)
